Measurements taken from ChEMBL document CHEMBL1914339, “Design, synthesis and biological evaluation of pyridine acyl sulfonamide derivatives as novel COX-2 inhibitors” (Bioorg Med Chem, 2011).
Active and inactive are the calls of the source. The calls are words filed in the database; no cut-off is given here.

Assays:
[1] = system: HepG2; assay: Antiproliferative activity against human HepG2 cells after 48 hrs by MTT colorimetric assay; assay type: functional, cell-based; details: HepG2, 48 h
Procedure, shortened: (§1)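 Cells seeded at 2 × 10⁴ cells/ml and grown 24 h, then exposed in exponential growth to final compound concentrations of 0.1 to 100 for 48 h. Survival read by MTT (0.5 mg/mL in DMEM, 4 h) with absorbance at 570 nm. Three replicate wells per concentration; each assay run at least three times.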

[2] = biological target: Prostaglandin G/H synthase 2 (Mus musculus) (UniProt Q05769)
[3] = system: MCF7; assay: Antiproliferative activity against human MCF7 cells after 48 hrs by MTT colorimetric assay; assay type: functional, cell-based; details: MCF7, 48 h; procedure, shortened: as §1
[4] = system: RAW264.7; assay: Antiinflammatory activity in mouse RAW264.7 cells assessed as inhibition of LPS-induced PGE2 production; assay type: functional, cell-based
[5] = biological target: Prostaglandin G/H synthase 1 (Mus musculus) (UniProt P22437)
[6] = system: B16-F10; assay: Antiproliferative activity against mouse B16F10 cells after 48 hrs by MTT colorimetric assay; assay type: functional, cell-based; details: B16-F10, 48 h; procedure, shortened: as §1
[7] = system: RAW264.7; assay: Inhibition of LPS-induced COX2 expression in mouse RAW264.7 cells at 0.75 to 1.5 uM treated 15 mins before LPS challenge measured after 18 hrs by Western blotting; assay type: functional, cell-based
Procedure, shortened: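 RAW 264.7 cells (5 × 10⁵) were plated for 24 h, then pretreated with compound for 15 min before LPS stimulation for 18 h. Cells were lysed in lysis buffer and COX-2 protein was detected by Western immunoblot.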

Chain of Prostaglandin G/H synthase 2 (Mus musculus) (Q05769 whole entry, looked up): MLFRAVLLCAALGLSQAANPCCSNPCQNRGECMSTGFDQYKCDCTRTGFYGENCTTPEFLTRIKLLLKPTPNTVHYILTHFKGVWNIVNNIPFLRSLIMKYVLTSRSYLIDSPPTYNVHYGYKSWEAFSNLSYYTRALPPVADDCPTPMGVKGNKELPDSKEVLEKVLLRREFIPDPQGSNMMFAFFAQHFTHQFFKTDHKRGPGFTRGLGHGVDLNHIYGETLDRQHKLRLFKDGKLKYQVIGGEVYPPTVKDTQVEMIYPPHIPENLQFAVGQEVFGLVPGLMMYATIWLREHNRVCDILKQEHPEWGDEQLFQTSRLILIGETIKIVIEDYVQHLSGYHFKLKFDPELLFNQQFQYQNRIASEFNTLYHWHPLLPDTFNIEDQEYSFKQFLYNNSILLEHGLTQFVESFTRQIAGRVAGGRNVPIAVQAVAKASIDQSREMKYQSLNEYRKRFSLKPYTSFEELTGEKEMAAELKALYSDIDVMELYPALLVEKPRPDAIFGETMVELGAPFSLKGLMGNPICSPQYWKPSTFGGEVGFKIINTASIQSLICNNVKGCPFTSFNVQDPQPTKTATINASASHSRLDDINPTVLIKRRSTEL
Chain of Prostaglandin G/H synthase 1 (Mus musculus) (P22437 whole entry, looked up): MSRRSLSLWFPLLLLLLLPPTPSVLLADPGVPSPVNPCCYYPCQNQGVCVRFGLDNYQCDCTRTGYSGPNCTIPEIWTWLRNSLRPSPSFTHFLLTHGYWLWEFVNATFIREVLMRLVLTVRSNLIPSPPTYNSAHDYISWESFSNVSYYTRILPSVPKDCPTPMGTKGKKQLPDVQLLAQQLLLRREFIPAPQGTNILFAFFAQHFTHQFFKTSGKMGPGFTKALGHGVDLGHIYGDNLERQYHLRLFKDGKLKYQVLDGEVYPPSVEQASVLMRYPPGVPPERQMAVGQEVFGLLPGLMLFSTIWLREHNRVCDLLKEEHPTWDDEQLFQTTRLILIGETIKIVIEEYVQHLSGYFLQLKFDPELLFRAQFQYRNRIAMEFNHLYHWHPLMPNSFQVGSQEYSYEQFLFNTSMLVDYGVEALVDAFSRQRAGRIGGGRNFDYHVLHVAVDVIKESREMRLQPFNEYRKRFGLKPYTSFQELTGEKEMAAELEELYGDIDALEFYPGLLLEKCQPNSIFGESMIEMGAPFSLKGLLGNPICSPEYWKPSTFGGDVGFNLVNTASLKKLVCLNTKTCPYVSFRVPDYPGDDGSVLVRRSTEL

SMILES	IC50 [1]	IC50 [2]	IC50 [3]	IC50 [4]	IC50 [5]	IC50 [6]	inhibition [7]
O=C(NS(=O)(=O)c1ccc(Br)cc1)c1ccncc1	6.3 µM	7.8 µM	8.7 µM	5.5 µM	38 µM	8.8 µM	–
O=C(NS(=O)(=O)c1ccc(F)cc1)c1cccnc1	9 µM	11.7 µM	10.6 µM	8.6 µM	> 50 µM	13.8 µM	–
O=C(NS(=O)(=O)c1ccc(Br)cc1)c1ccccn1	5 µM	3.6 µM	6.8 µM	1.9 µM	> 50 µM	8.5 µM	–
O=C(NS(=O)(=O)c1ccc(Cl)cc1)c1ccncc1	7.9 µM	12.6 µM	10.1 µM	8.9 µM	41.2 µM	12.4 µM	–
Cc1ccc(-c2cc(C(F)(F)F)nn2-c2ccc(S(N)(=O)=O)cc2)cc1 [CELECOXIB]	95.5 µM	–	40.8 µM	0.1 µM	–	85.6 µM	–
O=C(NS(=O)(=O)c1ccccc1)c1cccnc1	10.4 µM	15.8 µM	11.5 µM	9.5 µM	> 50 µM	14.5 µM	–
O=C(NS(=O)(=O)c1ccc(Cl)cc1)c1ccccn1	8.1 µM	6 µM	9.8 µM	2.8 µM	39.7 µM	9.4 µM	–
O=C(NS(=O)(=O)c1ccc(Br)cc1)c1cccnc1	6.7 µM	4.9 µM	8.3 µM	2.8 µM	40.5 µM	9.7 µM	–
O=C(NS(=O)(=O)c1ccc(Cl)cc1)c1cccnc1	8.6 µM	6.6 µM	10.1 µM	3.2 µM	35.8 µM	11.9 µM	–
O=C(NS(=O)(=O)c1ccc(F)cc1)c1ccncc1	12.4 µM	12.1 µM	13.9 µM	9.2 µM	> 50 µM	13.8 µM	–
O=C(NS(=O)(=O)c1ccccc1)c1ccccn1	9.9 µM	8.8 µM	10.6 µM	4.5 µM	> 50 µM	14.2 µM	–

The next lines start with results.

IC50 [1]	IC50 [2]	IC50 [3]	IC50 [4]	IC50 [5]	IC50 [6]	SMILES	inhibition [7]
1.2 µM	0.8 µM	1.8 µM	0.15 µM	35.6 µM	2.8 µM	O=C(NS(=O)(=O)c1ccc(Br)cc1)c1cccc(C(=O)NS(=O)(=O)c2ccc(Br)cc2)n1	Active
3.3 µM	2.8 µM	4.1 µM	1.2 µM	42.5 µM	7.2 µM	O=C(NS(=O)(=O)c1ccc(Br)cc1)c1cncc(C(=O)NS(=O)(=O)c2ccc(Br)cc2)c1	–
9.2 µM	7.9 µM	10.6 µM	2.6 µM	36.9 µM	11.3 µM	O=C(NS(=O)(=O)c1ccccc1)c1cncc(C(=O)NS(=O)(=O)c2ccccc2)c1	–
5.3 µM	3.7 µM	9.3 µM	1.6 µM	35.8 µM	10.7 µM	O=C(NS(=O)(=O)c1ccccc1)c1cccc(C(=O)NS(=O)(=O)c2ccccc2)n1	–
12.3 µM	18.2 µM	15.5 µM	8.8 µM	> 50 µM	18.5 µM	Cc1ccc(S(=O)(=O)NC(=O)c2cccnc2)cc1	–
6.2 µM	5.6 µM	7.9 µM	1.9 µM	40.2 µM	8.8 µM	O=C(NS(=O)(=O)c1ccc(F)cc1)c1cncc(C(=O)NS(=O)(=O)c2ccc(F)cc2)c1	–
12.1 µM	8 µM	11.8 µM	5.9 µM	> 50 µM	16.7 µM	Cc1ccc(S(=O)(=O)NC(=O)c2ccccn2)cc1	–
8.5 µM	6.3 µM	11 µM	3.3 µM	43.8 µM	10.9 µM	O=C(NS(=O)(=O)c1ccc(F)cc1)c1ccccn1	–
20.2 µM	19.4 µM	14.1 µM	9.8 µM	> 50 µM	16.2 µM	Cc1ccc(S(=O)(=O)NC(=O)c2ccncc2)cc1	–
3.8 µM	1.9 µM	4.2 µM	0.87 µM	41.5 µM	6.2 µM	O=C(NS(=O)(=O)c1ccc(Cl)cc1)c1cccc(C(=O)NS(=O)(=O)c2ccc(Cl)cc2)n1	–
3.7 µM	2.6 µM	4.6 µM	1.1 µM	40.3 µM	10 µM	O=C(NS(=O)(=O)c1ccc(F)cc1)c1cccc(C(=O)NS(=O)(=O)c2ccc(F)cc2)n1	–
4.2 µM	5.6 µM	6.2 µM	2.1 µM	39.8 µM	12.2 µM	Cc1ccc(S(=O)(=O)NC(=O)c2cccc(C(=O)NS(=O)(=O)c3ccc(C)cc3)n2)cc1	–
10 µM	8.5 µM	10.8 µM	2.2 µM	> 50 µM	9.2 µM	Cc1ccc(S(=O)(=O)NC(=O)c2cncc(C(=O)NS(=O)(=O)c3ccc(C)cc3)c2)cc1	–
